Measurements reported in ChEMBL document CHEMBL1795281, “Prenylated Polyhydroxy-p-terphenyls from Aspergillus taichungensis ZHN-7-07” (J Nat Prod, 2011).

Tests used:
Type in all cases: functional, cell-based
HL-60 = assay: Cytotoxicity against human HL60 cells by MTT assay
In short: (§1)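 MTT read-out on HL-60 and P-388 cell lines, with adriamycin as the positive control. IC50 values are means of three independent experiments.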

P388 = assay: Cytotoxicity against mouse P388 cells by MTT assay; in short: as §1
A549 = assay: Cytotoxicity against human A549 cells by SRB assay
In short: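 SRB staining assay on A-549 cells, run alongside an adriamycin positive control. IC50 values are means of three independent experiments.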

COc1cc2oc3c(OC)c(-c4ccc(O)c(CC=C(C)C)c4)cc(OC)c3c2cc1O [PRENYLCANDIDUSIN C]
IC50 (HL-60): 10.1 µM | IC50 (P388): 75.7 µM | IC50 (A549): 12.3 µM

COc1ccc(-c2cc(OC)c3c(oc4cc(O)c(O)cc43)c2OC)cc1 [CANDIDUSIN C]
IC50 (HL-60): 16.5 µM | IC50 (P388): 96.9 µM | IC50 (A549): 83.6 µM

COc1cc2oc3c(OC)c(-c4ccc(O)c(CC=C(C)C)c4)cc(OC)c3c2cc1OC [PRENYLCANDIDUSIN B]
IC50 (HL-60): 76.7 µM | IC50 (P388): 1.57 µM | IC50 (A549): 8.61 µM

COc1cc(-c2ccc(O)c(O)c2)c(OC)c(O)c1-c1ccc(O)c(O)c1
IC50 (HL-60): 11 µM | IC50 (P388): 9.13 µM | IC50 (A549): 14.3 µM

COc1c(-c2ccc(O)cc2)cc(OC)c2c1oc1cc(O)c(O)cc12 [CANDIDUSIN A]
IC50 (HL-60): 77.6 µM | IC50 (P388): 46.8 µM | IC50 (A549): 19.3 µM

COc1cc(-c2ccc(O)c(CC=C(C)C)c2)c(OC)c(O)c1-c1ccc(O)c(O)c1 [PRENYLTERPHENYLLIN A]
IC50 (HL-60): 1.53 µM | IC50 (P388): 10.9 µM | IC50 (A549): 8.32 µM

COc1cc(-c2ccc(O)cc2)c(OC)c(O)c1-c1ccc(O)cc1 [TERPHENYLLIN]
IC50 (HL-60): 11 µM | IC50 (P388): 17.8 µM | IC50 (A549): 12.2 µM

COc1cc(-c2ccc(O)cc2)c(OC)c(O)c1-c1cc(O)c(O)c(CC=C(C)C)c1 [PRENYLTERPHENYLLIN C]
IC50 (HL-60): 28.2 µM | IC50 (P388): 86.2 µM | IC50 (A549): > 100 µM

COc1c(-c2ccc(O)c(CC=C(C)C)c2)cc(OC)c2c1oc1cc(O)c(O)cc12 [PRENYLCANDIDUSIN A]
IC50 (HL-60): 11.8 µM | IC50 (P388): 16.5 µM | IC50 (A549): 53.2 µM

COc1cc(-c2ccc(O)c(CC=C(C)C)c2)c(OC)c(O)c1-c1ccc(O)cc1 [PRENYLTERPHENYLLIN B]
IC50 (HL-60): 38.6 µM | IC50 (P388): 12.6 µM | IC50 (A549): > 100 µM

COc1cc(-c2ccc(O)cc2)c(OC)c(O)c1-c1ccc(O)c(O)c1
IC50 (HL-60): 9.86 µM | IC50 (P388): 28.1 µM | IC50 (A549): 34.7 µM

COc1cc(-c2ccc(O)cc2)c(OC)c(O)c1-c1ccc(O)c(CC=C(C)C)c1 [PRENYLTERPHENYLLIN]
IC50 (HL-60): 2.75 µM | IC50 (P388): 1.99 µM | IC50 (A549): 3.62 µM

COc1cc(-c2ccccc2)c(OC)c(O)c1-c1ccc(O)c(O)c1
IC50 (HL-60): 9.89 µM | IC50 (P388): 2.7 µM | IC50 (A549): 40.7 µM
